≈ marks a conversion by molar mass, not a printed value. Calls of active or inactive are those of the source. No cut-off for these calls is given here.
Tests used:
Klebsiella aerogenes [1] = assay: Antibacterial activity against Enterobacter aerogenes ATCC 13048 after 18 hrs by two fold serial dilution method; assay type: functional; settings: ATCC 13048, 18 h
Klebsiella aerogenes [2] = assay: Antibacterial activity against AcrAB-TolC-over producing Enterobacter aerogenes CM-64 after 18 hrs by two fold serial dilution method; assay type: functional; settings: CM-64, 18 h
Klebsiella aerogenes [3] = assay: Inhibition of AcrAB-TolC efflux pump in Enterobacter aerogenes CM-64 assessed as fold decrease in nalidixic acid MIC at 62.5 uM relative to control
Outline: (§1)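 Nalidixic acid MIC (two-fold serial dilutions, about 10^6 cells/mL Mueller-Hinton broth, 18 h, 37 C) determined with a fixed sub-inhibitory level of compound present during incubation. Activity gain A = nalidixic acid MIC without compound divided by MIC with compound. PAbN at 0.050 mM served as reference inhibitor.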

Klebsiella aerogenes [4] = assay: Inhibition of AcrAB-TolC efflux pump in Enterobacter aerogenes ATCC 13048 assessed as fold decrease in nalidixic acid MIC at 62.5 uM relative to control; outline: as §1
Klebsiella aerogenes [5] = assay: Inhibition of AcrAB-TolC efflux pump in Enterobacter aerogenes CM-64 assessed as effect on nalidixic acid MIC at 62.5 uM relative to control
Klebsiella aerogenes [6] = assay: Inhibition of AcrAB-TolC efflux pump in Enterobacter aerogenes ATCC 13048 assessed as effect on nalidixic acid MIC at 62.5 uM relative to control
Klebsiella aerogenes [7] = assay: Inhibition of AcrAB-TolC efflux pump in Enterobacter aerogenes CM-64 assessed as fold decrease in nalidixic acid MIC at 100 uM relative to control; outline: as §1
Klebsiella aerogenes [8] = assay: Inhibition of AcrAB-TolC efflux pump in Enterobacter aerogenes ATCC 13048 assessed as effect on nalidixic acid MIC at 100 uM relative to control; outline: as §1
Klebsiella aerogenes [9] = assay: Inhibition of AcrAB-TolC efflux pump in Enterobacter aerogenes CM-64 assessed as fold decrease in nalidixic acid MIC at 333 uM relative to control; outline: as §1

| MIC (Klebsiella aerogenes [1]) | MIC (Klebsiella aerogenes [2]) | fold change (FC) (Klebsiella aerogenes [3]) | fold change (FC) (Klebsiella aerogenes [4]) | inhibition (Klebsiella aerogenes [5]) | inhibition (Klebsiella aerogenes [6]) | fold change (FC) (Klebsiella aerogenes [7]) | inhibition (Klebsiella aerogenes [8]) | fold change (FC) (Klebsiella aerogenes [9]) | SMILES |
| --- | --- | --- | --- | --- | --- | --- | --- | --- | --- |
| 125 µM (≈ 69.8 µg/mL) | 250 µM (≈ 140 µg/mL) | 4 | 2 |  |  |  |  |  | COc1ccccc1N1CCN(CC(O)CN2C(=O)N(CC(=O)O)C(=O)C2(c2ccccc2)c2ccccc2)CC1 (configuration not stated) |
| > 500 µM | > 500 µM |  |  |  |  | 4 | inactive |  | COC(=O)CN1C(=O)N(CCCCN2CCN(c3ccccc3)CC2)C(c2ccccc2)(c2ccccc2)C1=O |
| > 500 µM | > 500 µM |  |  |  |  |  | inactive |  | COC(=O)CN1C(=O)N(CCCN2CCN(c3ccccc3)CC2)C(c2ccccc2)(c2ccccc2)C1=O |
| > 500 µM | > 500 µM |  |  |  |  | 4 | inactive |  | CN1C(=O)N(CCCCCN2CCN(c3ccccc3)CC2)C(c2ccccc2)(c2ccccc2)C1=O |
| 250 µM (≈ 146 µg/mL) | 250 µM (≈ 146 µg/mL) |  |  |  |  |  |  |  | COC(=O)CN1C(=O)N(CC(CN2CCN(c3ccccc3)CC2)OC(C)=O)C(c2ccccc2)(c2ccccc2)C1=O (configuration not stated) |
| > 500 µM | > 500 µM |  |  |  |  |  | inactive |  | CC(=O)OC(CN1CCN(c2ccccc2)CC1)CN1C(=O)N(C)C(=O)C1(c1ccccc1)c1ccccc1 (configuration not stated) |
| 62.5 µM (≈ 34.8 µg/mL) | 250 µM (≈ 139 µg/mL) | 4 | 2 |  |  |  |  |  | COc1ccccc1N1CCN(CCCCN2C(=O)N(CC(=O)O)C(=O)C2(c2ccccc2)c2ccccc2)CC1 |
| 5000 µM (≈ 2710 µg/mL) | 5000 µM (≈ 2710 µg/mL) |  |  |  |  |  |  | 4 | COC(=O)CN1C(=O)N(CC(O)CN2CCN(c3ccccc3)CC2)C(c2ccccc2)(c2ccccc2)C1=O (configuration not stated) |
| > 500 µM | > 500 µM |  |  |  |  |  | inactive |  | CN1C(=O)N(CC(O)CN2CCN(c3ccccc3)CC2)C(c2ccccc2)(c2ccccc2)C1=O (configuration not stated) |
| > 500 µM | > 500 µM |  |  |  |  |  | inactive |  | COc1ccccc1N1CCN(CCCN2C(=O)N(C)C(=O)C2(c2ccccc2)c2ccccc2)CC1 |
| 1250 µM (≈ 653 µg/mL) | 1250 µM (≈ 653 µg/mL) |  |  | inactive | inactive |  |  |  | CCOC(=O)N1CCN(CCCCN2C(=O)N(CC(=O)O)C(=O)C2(c2ccccc2)c2ccccc2)CC1 |
| > 500 µM | > 500 µM |  |  |  |  |  | inactive |  | O=C1NC(=O)C(c2ccccc2)(c2ccccc2)N1CCCCN1CCN(c2ccccc2)CC1 |

The next lines start with the compound.

| SMILES | MIC (Klebsiella aerogenes [1]) | MIC (Klebsiella aerogenes [2]) | fold change (FC) (Klebsiella aerogenes [3]) | fold change (FC) (Klebsiella aerogenes [4]) | inhibition (Klebsiella aerogenes [5]) | inhibition (Klebsiella aerogenes [6]) | fold change (FC) (Klebsiella aerogenes [7]) | inhibition (Klebsiella aerogenes [8]) | fold change (FC) (Klebsiella aerogenes [9]) |
| --- | --- | --- | --- | --- | --- | --- | --- | --- | --- |
| COC(=O)CN1C(=O)N(CC(O)CNC(C)C)C(c2ccccc2)(c2ccccc2)C1=O (configuration not stated) | 125 µM (≈ 54.9 µg/mL) | 125 µM (≈ 54.9 µg/mL) |  |  | inactive | inactive |  |  |  |
| CCOC(=O)N1CCN(CCCCCCN2C(=O)N(CC(=O)OC)C(=O)C2(c2ccccc2)c2ccccc2)CC1 | 1250 µM (≈ 706 µg/mL) | 1250 µM (≈ 706 µg/mL) |  |  | inactive | inactive |  |  |  |
| O=C(O)CN1C(=O)N(CCCN2CCCN3CCCN=C32)C(c2ccccc2)(c2ccccc2)C1=O | 1250 µM (≈ 612 µg/mL) | 1250 µM (≈ 612 µg/mL) |  |  | inactive | inactive |  |  |  |
| O=C(O)CN1C(=O)N(CCCCN2CCCN3CCCN=C23)C(c2ccccc2)(c2ccccc2)C1=O | 1250 µM (≈ 630 µg/mL) | 1250 µM (≈ 630 µg/mL) |  |  | inactive | inactive |  |  |  |
| NCCCCCCN1C(=O)N(CC(=O)O)C(=O)C1(c1ccccc1)c1ccccc1 | 1250 µM (≈ 512 µg/mL) | 1250 µM (≈ 512 µg/mL) |  |  | inactive | inactive |  |  |  |
| CCOC(=O)N1CCN(CCCCCCCCN2C(=O)N(CC(=O)OC)C(=O)C2(c2ccccc2)c2ccccc2)CC1 | 1250 µM (≈ 741 µg/mL) | 1250 µM (≈ 741 µg/mL) |  |  | inactive | inactive |  |  |  |
| O=C(O)CN1C(=O)N(CCCCCN2CCCN3CCCN=C23)C(c2ccccc2)(c2ccccc2)C1=O | 1250 µM (≈ 647 µg/mL) | 1250 µM (≈ 647 µg/mL) |  |  | inactive | inactive |  |  |  |
| NCCCN1C(=O)N(CC(=O)O)C(=O)C1(c1ccccc1)c1ccccc1 | 1250 µM (≈ 459 µg/mL) | 1250 µM (≈ 459 µg/mL) |  |  | inactive | inactive |  |  |  |
| CCOC(=O)N1CCN(CCCCCN2C(=O)N(CC(=O)OC)C(=O)C2(c2ccccc2)c2ccccc2)CC1 | 1250 µM (≈ 688 µg/mL) | 1250 µM (≈ 688 µg/mL) |  |  | inactive | inactive |  |  |  |
| NCCCCN1C(=O)N(CC(=O)O)C(=O)C1(c1ccccc1)c1ccccc1 | 1250 µM (≈ 477 µg/mL) | 1250 µM (≈ 477 µg/mL) |  |  | inactive | inactive |  |  |  |
| COC(=O)CN1C(=O)N(CCCCCCCCN2CCNCC2)C(c2ccccc2)(c2ccccc2)C1=O | 1250 µM (≈ 651 µg/mL) | 1250 µM (≈ 651 µg/mL) |  |  | inactive | inactive |  |  |  |
| CCOC(=O)N1CCN(CCCCN2C(=O)N(CC(=O)OC)C(=O)C2(c2ccccc2)c2ccccc2)CC1 | 1250 µM (≈ 671 µg/mL) | 1250 µM (≈ 671 µg/mL) |  |  | inactive | inactive |  |  |  |
| O=C(O)CN1C(=O)N(CCCCCCN2CCCN3CCCN=C23)C(c2ccccc2)(c2ccccc2)C1=O | 1250 µM (≈ 665 µg/mL) | 1250 µM (≈ 665 µg/mL) |  |  | inactive | inactive |  |  |  |

— ChEMBL document CHEMBL1914425, “Amine-alkyl derivatives of hydantoin: new tool to combat resistant bacteria” (2011)
